DENV2 CPE = DENV2-induced cell death inhibition. DENV2-infected cells, cytopathic effect rescue, plate reader. CPE inhibition, % at 9.99 µM. 350,000 compounds, 1.7% hits. AID 651640; in the data active means CPE inhibition above about 20%, passing the limit was not always enough; inconclusive means no clear call, values can overlap the other calls; tested in BHK-21 cells;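 further: 0% = median of neutral control wells and 100% = median of positive control wells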
SIRT5 inh = inhibitors of human sirtuin-5 desuccinylase; Purified SirT5, succinyl-peptide AMC, trypsin-coupled fluorescence; inhibition, % at 15 µM; 330,000 compounds, 1.1% hits; AID 652115; in the data active means inhibition above about 15%; inconclusive means no clear call, values can overlap the other calls
Target sequence (Q9NXA8 whole entry, looked up): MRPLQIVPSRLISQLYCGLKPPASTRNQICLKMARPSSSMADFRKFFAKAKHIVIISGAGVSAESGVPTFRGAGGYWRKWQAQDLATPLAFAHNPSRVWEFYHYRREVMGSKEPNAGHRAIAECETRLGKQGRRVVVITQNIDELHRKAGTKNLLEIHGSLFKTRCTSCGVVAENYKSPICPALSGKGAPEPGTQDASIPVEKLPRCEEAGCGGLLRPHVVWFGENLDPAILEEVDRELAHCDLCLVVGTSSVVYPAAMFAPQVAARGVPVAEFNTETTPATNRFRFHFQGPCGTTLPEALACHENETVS
PGC1a acetyl inh = modulators of PGC1a acetylation; U2OS PGC1a acetylation, AlphaScreen anti-acetyl-lysine; with virally co-expressed GCN5 acetyltransferase; inhibition, % at 15.6 µM; 350,000 compounds, 0.17% hits;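 active means every replicate shows inhibition of at least 40%; inconclusive means mean inhibition at least 40% but some replicate below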;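 further: 0% = neutral control wells and 100% = positive control wells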
S100A4 inh HTS = blocks human S100A4 binding to myosin IIA peptide | P26447 | S100A4/TAMRA-MyoIIA peptide fluorescence polarization | inhibition, % at 10.7 µM | 360,000 compounds, 0.14% hits;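 active means mean inhibition of at least 70% across replicates, with every replicate also reaching that level; inconclusive means mean inhibition reaches 70% but some replicates fall short; inactive means mean inhibition below 70%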
Target sequence (P26447 whole entry, looked up): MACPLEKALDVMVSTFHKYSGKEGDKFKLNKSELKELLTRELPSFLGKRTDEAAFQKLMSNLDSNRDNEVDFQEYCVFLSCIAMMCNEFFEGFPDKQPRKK
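System – human S100A4 monomer protein, biochemical binding assay · Buffer or medium – Calcium-containing HEPES buffer, pH 7.2 · Timing – 5 min between mix addition and reading · Also added – TAMRA-labelled myosin IIA heavy-chain peptide probe, 5 nM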
Statin myotox sup = protects C2C12 myotubes from simvastatin toxicity | ATP luminescence, 48 h; scaled: DMSO 0, geranylgeraniol control 100 | rescue of ATP level, % at 7.49 µM | 330,000 compounds, 0.78% hits | AID 602340;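 active means mean ATP rescue above about 67%, or every replicate alone reaching that limit, limit read from the data, passing the limit was not always enough; inconclusive means no clear call, values can overlap the other calls; inactive means mean under the limit and some replicate under it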;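 further: myotubes were challenged with 10 µM simvastatin during compound exposure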
Active calls of the source: *. Rows were chosen to be rich in hits. Some 2.9% of all compounds tested hit in one or more screens of this group.

Screening Cc1ccc(-c2nc3ncccc3o2)cc1NC(=O)c1ccc([N+](=O)[O-])o1 returned PGC1a acetyl inh -14.3 and Statin myotox sup 232.8*.
`CCOc1ncccc1C(=O)OCC(=O)NCc1ccc(C(=O)OC)cc1` gave DENV2 CPE 67.3*, SIRT5 inh 0.7, PGC1a acetyl inh 1.9, S100A4 inh HTS -6.1 and Statin myotox sup 4.2.
Screening CCCC(=O)Nc1nnc(/C=C/c2ccc(OC)cc2)s1 returned DENV2 CPE -5.2, SIRT5 inh -1.3 and S100A4 inh HTS -3.3.
Screening CCc1noc(C)c1C(=O)NNC(=O)COc1ccc(C)c(C)c1 returned DENV2 CPE 8.7, SIRT5 inh -6.6, S100A4 inh HTS -16.7 and Statin myotox sup 20.7.
For C[C@@H]1CN([C@H](C)CO)C(=O)c2cccc(N(C)C)c2O[C@H]1CN(C)S(=O)(=O)c1cccs1 the results were DENV2 CPE 9.6, SIRT5 inh -1.5, PGC1a acetyl inh -13.3, S100A4 inh HTS 5.6 and Statin myotox sup -9.1.
For Cc1cc2c(=O)n(C)c(SCC(=O)Nc3ccc(F)cc3)nc2s1 the results were DENV2 CPE 37.0*, SIRT5 inh 1.0, PGC1a acetyl inh 16.7, S100A4 inh HTS 0.1 and Statin myotox sup 27.2.
`Cc1cc(OCc2cc(C(=O)NC(C)c3c(C)nn(C)c3C)no2)cc(C)c1Cl` (stereo unspecified) gave DENV2 CPE -6.3, SIRT5 inh 18.3*, PGC1a acetyl inh -5.5, S100A4 inh HTS 3.1 and Statin myotox sup 8.3.
`CNC(=O)COC(=O)c1nc(-n2nc(C)cc2C)ccc1Cl` gave PGC1a acetyl inh -30.5 and Statin myotox sup 80.0*.
COc1ccc(S(=O)(=O)Nc2ccc3c(c2)C(=O)N([C@H](C)CO)C[C@H](C)[C@@H](CN(C)C(=O)Nc2ccc(F)cc2)O3)cc1 was read as DENV2 CPE 1.7, SIRT5 inh 2.8, PGC1a acetyl inh -8.1, S100A4 inh HTS 9.2 and Statin myotox sup -19.0.
Screening CO[C@H](CN(C)C(=O)c1ccc2c(c1)OCO2)[C@H](C)CN([C@H](C)CO)S(=O)(=O)c1ccccc1 returned DENV2 CPE 4.0, SIRT5 inh 26.8*, PGC1a acetyl inh -0.2, S100A4 inh HTS 27.0 and Statin myotox sup 10.6.
`CO[C@H]1CN(C)C(=O)c2ccc(NS(=O)(=O)c3ccccc3)cc2OC[C@@H](C)N(Cc2ccccn2)C[C@H]1C` gave DENV2 CPE 7.2, PGC1a acetyl inh -6.7, S100A4 inh HTS 2.5 and Statin myotox sup -0.9.
Screening CC(C)NC(=O)Nc1ccc2c(c1)C(=O)N([C@@H](C)CO)C[C@H](C)[C@H](CN(C)Cc1ccccc1)O2 returned DENV2 CPE -8.3, SIRT5 inh -4.5, PGC1a acetyl inh 2.6, S100A4 inh HTS 9.2 and Statin myotox sup 77.0*.
For COc1ccc([Si](C)(C)[C@H]2[C@H](CCn3cc([C@H](O)c4ccccc4)nn3)O[C@@]3(C(=O)N(Cc4cccc(N5CCOC5=O)c4)c4ccccc43)[C@@H]2C)cc1 the results were DENV2 CPE 7.1, SIRT5 inh 22.6*, PGC1a acetyl inh 17.8 and S100A4 inh HTS -49.4.
For CCOc1cc(/C=N/N=C2/NC(=O)C(CC(=O)O)S2)ccc1OS(=O)(=O)c1ccc(C)cc1 (stereo unspecified) the results were DENV2 CPE 4.9, SIRT5 inh 4.4, PGC1a acetyl inh 10.1 and S100A4 inh HTS 1.6.
Screening COC(=O)[C@H]1[C@H](CO)[C@H]2Cn3c(ccc(-c4ccncc4)c3=O)[C@H]2N1CC1CCCCC1 returned DENV2 CPE -3.6, SIRT5 inh -2.0, PGC1a acetyl inh -2.2, S100A4 inh HTS -0.3 and Statin myotox sup 1.5.
Screening O=C(Cn1c2[n+](c3ccccc31)CC(O)CS2)c1ccccc1 (stereo unspecified) returned DENV2 CPE 57.8*, SIRT5 inh -1.8, PGC1a acetyl inh -5.4 and S100A4 inh HTS 6.7.
C[C@@H]1CCCCO[C@@H](CN(C)Cc2ccc3c(c2)OCO3)[C@@H](C)CN([C@@H](C)CO)C(=O)c2cc(NC(=O)Nc3ccc(F)cc3)ccc2O1 was read as DENV2 CPE -7.4, SIRT5 inh -2.2, PGC1a acetyl inh -5.3, S100A4 inh HTS 6.7 and Statin myotox sup -26.0.
`COc1cnc(N(C)C)nc1Sc1ccc(Cl)cc1` gave PGC1a acetyl inh -8.7 and Statin myotox sup 103.7*.
Screening COC(=O)C1=C(C)N(Cc2cccc(C(F)(F)F)c2)C(=NCc2ccc(C(F)(F)F)cc2)NC1c1ccccc1C(F)(F)F (stereo unspecified) returned DENV2 CPE 27.6*, SIRT5 inh 0.1 and S100A4 inh HTS 1.1.
Screening CC(=O)N1[C@H](CO)[C@@H](c2ccccc2)C12CN(C(=O)c1ccc3c(c1)OCO3)C2 returned DENV2 CPE 55.3*, SIRT5 inh -0.2, PGC1a acetyl inh 3.0 and S100A4 inh HTS 20.8.
Screening CCC(=O)Nc1ccc2c(c1)OC[C@@H](C)N(Cc1cccnc1)C[C@H](C)[C@H](OC)CN(C)C2=O returned DENV2 CPE -8.6, SIRT5 inh -2.8, PGC1a acetyl inh -32.8, S100A4 inh HTS -2.4 and Statin myotox sup -8.1.
`COc1ccc(NC(=O)N(C)C[C@@H]2Oc3ccc(NS(=O)(=O)c4ccc(F)cc4)cc3C(=O)N([C@H](C)CO)C[C@H]2C)cc1` gave DENV2 CPE -0.2, SIRT5 inh 40.2*, PGC1a acetyl inh -2.6, S100A4 inh HTS -3.1 and Statin myotox sup 11.4.
`NC(=O)[C@@H]1CCCN1C(=O)[C@H](CCc1ccccc1)NC(=O)[C@H]1O[C@@H](n2cnc3c(N)ncnc32)[C@H](O)[C@@H]1O` gave DENV2 CPE 39.9*, SIRT5 inh 1.3 and S100A4 inh HTS -13.8.
For C[C@@H]1CN([C@H](C)CO)C(=O)c2cc(C3=CCCC3)cnc2O[C@H]1CN(C)Cc1ccccc1 the results were DENV2 CPE 1.8, SIRT5 inh 9.0, PGC1a acetyl inh -28.2, S100A4 inh HTS -11.1 and Statin myotox sup 17.4.
For C[C@@H]1CCCCO[C@H](CN(C)Cc2ccccc2)[C@H](C)CN([C@@H](C)CO)C(=O)c2cc(NC(=O)CCCN(C)C)ccc2O1 the results were PGC1a acetyl inh 1.3 and Statin myotox sup -68.6.
C[C@@H]1CN([C@@H](C)CO)C(=O)c2cccc(N(C)C)c2O[C@H]1CN(C)Cc1ccc(Cl)c(Cl)c1 was read as DENV2 CPE -0.6, SIRT5 inh 3.7, PGC1a acetyl inh -25.0, S100A4 inh HTS -1.4 and Statin myotox sup -70.5.
`O=C1c2ccccc2NC(c2cccc(F)c2)N1Cc1ccccc1` (stereo unspecified) gave DENV2 CPE 17.8, SIRT5 inh -2.8, PGC1a acetyl inh -18.8, S100A4 inh HTS -3.0 and Statin myotox sup 8.6.
Screening O=C(Cn1ncc2c3ccccc3n(Cc3cccc(Cl)c3)c2c1=O)NCC1CCCO1 (stereo unspecified) returned DENV2 CPE 4.3, SIRT5 inh 12.9, PGC1a acetyl inh 0.7, S100A4 inh HTS -4.3 and Statin myotox sup 100.0*.
